In ChEMBL document CHEMBL4350958, “Rational Design of Short Peptide Variants by Using Kunitzin-RE, an Amphibian-Derived Bioactivity Peptide, for Acquired Potent Broad-Spectrum Antimicrobial and Improved Therapeutic Potential of Commensalism Coinfection of Pathogens” (J Med Chem, 2019):
The source made the active and inactive calls. The rule behind the calls is not given here.

Experiments:
[1] = tested on: Staphylococcus aureus; assay: Bactericidal activity against Staphylococcus aureus ATCC 29213 assessed as reduction in bacterial growth at MBC measured within 30 mins by time-kill assay relative to control; assay type: functional; design: scale not given: the % may be the effect or the level left
Outline: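 Time-kill: cells at a final 0.5–1×10^5 CFU/mL were exposed to peptide at 1×MBC/MFC. Aliquots were removed at intervals to count survivors against an untreated control. Means of three independent experiments, each with three technical replicates.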

[2] = tested on: Lipid bilayer; assay: Induction of membrane disruption in PG/CL/PE large unilamellar vesicles assessed as calcein-entrapped liposome leakage at 8 uM after 15 mins by spectrofluorophotometric assay relative to control
Outline: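 Calcein (70 mM)-loaded LUVs of PG/CL/PE (2:1:7 w/w/w, E. coli membrane mimic), made by freeze-thaw and 100-nm extrusion, free dye removed on Sephadex G-50. LUVs (100 μM) exposed to peptide (1–64 μM) for 15 min. Leakage read at ex 490/em 520 nm: liposomes alone are background, Triton X-100 is 100%. Independent triplicates.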

[3] = tested on: Lipopolysaccharide (LPS); assay: Displacement of BODIPY-TR-cadaverine from Escherichia coli O111:B4 LPS at 16 uM after 1 hr by spectrofluorophotometric method relative to control
Outline: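 E. coli O111:B4 LPS (50 μg/mL) preloaded 4 h with BODIPY-TR-cadaverine (5 μg/mL) in 50 mM Tris, pH 7.4. Mixed 1:1 with peptide (1–64 µM series), 1 h at 37 °C, then fluorescence read. Expressed as %ΔF: 0% is probe with LPS and no peptide, 100% is probe with LPS plus 10 μg/mL polymyxin B. Three technical replicates.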

[4] = tested on: Escherichia coli; assay: Induction of morphological changes in Escherichia coli ATCC 25922 at MBD measured after 1 hr by atomic force microscopic analysis; assay type: functional, organism-based
[5] = tested on: Escherichia coli; assay: Induction of morphological changes in Escherichia coli ATCC 25922 assessed as membrane creping at MBD measured after 1 hr by scanning electron microscopic analysis; assay type: functional, organism-based
[6] = tested on: Staphylococcus aureus; assay: Induction of morphological changes in Staphylococcus aureus ATCC 29213 assessed as membrane creping at MBD measured after 1 hr by atomic force microscopic analysis; assay type: functional, organism-based
[7] = tested on: Staphylococcus aureus; assay: Induction of morphological changes in Staphylococcus aureus ATCC 29213 assessed as membrane blebbing at MBD measured after 1 hr by atomic force microscopic analysis; assay type: functional, organism-based

Substance: H-AARIILRWRFR-NH2
- Activity [1]: 99.99%
- Activity [2]: > 40%
- Activity [3]: 99%
- Activity [4]: Active
- Activity [5]: Active
- Activity [6]: Active
- Activity [7]: Active
